Measurements reported in ChEMBL document CHEMBL4396900, “Extending Cross Metathesis To Identify Selective HDAC Inhibitors: Synthesis, Biological Activities, and Modeling” (ACS Med Chem Lett, 2019).
Active and inactive are the calls of the source. No cut-off for these calls is given here.

What was measured:
[1] = biological target: NAD-dependent protein deacetylase sirtuin-2 (Homo sapiens, UniProt Q8IXJ6); test: Inhibition of human recombinant sirtuin 2 using fluoro-lysine sirtuin 2 deacetylase substrate measured after 60 mins by fluorimetry assay
Histone deacetylase 1 [2] = biological target: T1, Histone deacetylase 1 (Homo sapiens, UniProt Q13547); test: Inhibition of human recombinant HDAC1 using fluorogenic HDAC substrate measured after 15 mins by fluorimetry assay
[3] = biological target: NAD-dependent protein deacetylase sirtuin-1 (Homo sapiens) (UniProt Q96EB6); test: Inhibition of human recombinant sirtuin 1 at 10 uM using fluorogenic HDAC substrate measured after 20 mins by fluorimetry assay relative to control
[4] = biological target: T2, Protein deacetylase HDAC6 (Homo sapiens) (UniProt Q9UBN7); test: Inhibition of HDAC6 in human Meso163 cells assessed as increase in histone H3 acetylation at 20 uM measured after 6 to 20 hrs by Western blot analysis; type: cell-based
T2 sequence (whole entry): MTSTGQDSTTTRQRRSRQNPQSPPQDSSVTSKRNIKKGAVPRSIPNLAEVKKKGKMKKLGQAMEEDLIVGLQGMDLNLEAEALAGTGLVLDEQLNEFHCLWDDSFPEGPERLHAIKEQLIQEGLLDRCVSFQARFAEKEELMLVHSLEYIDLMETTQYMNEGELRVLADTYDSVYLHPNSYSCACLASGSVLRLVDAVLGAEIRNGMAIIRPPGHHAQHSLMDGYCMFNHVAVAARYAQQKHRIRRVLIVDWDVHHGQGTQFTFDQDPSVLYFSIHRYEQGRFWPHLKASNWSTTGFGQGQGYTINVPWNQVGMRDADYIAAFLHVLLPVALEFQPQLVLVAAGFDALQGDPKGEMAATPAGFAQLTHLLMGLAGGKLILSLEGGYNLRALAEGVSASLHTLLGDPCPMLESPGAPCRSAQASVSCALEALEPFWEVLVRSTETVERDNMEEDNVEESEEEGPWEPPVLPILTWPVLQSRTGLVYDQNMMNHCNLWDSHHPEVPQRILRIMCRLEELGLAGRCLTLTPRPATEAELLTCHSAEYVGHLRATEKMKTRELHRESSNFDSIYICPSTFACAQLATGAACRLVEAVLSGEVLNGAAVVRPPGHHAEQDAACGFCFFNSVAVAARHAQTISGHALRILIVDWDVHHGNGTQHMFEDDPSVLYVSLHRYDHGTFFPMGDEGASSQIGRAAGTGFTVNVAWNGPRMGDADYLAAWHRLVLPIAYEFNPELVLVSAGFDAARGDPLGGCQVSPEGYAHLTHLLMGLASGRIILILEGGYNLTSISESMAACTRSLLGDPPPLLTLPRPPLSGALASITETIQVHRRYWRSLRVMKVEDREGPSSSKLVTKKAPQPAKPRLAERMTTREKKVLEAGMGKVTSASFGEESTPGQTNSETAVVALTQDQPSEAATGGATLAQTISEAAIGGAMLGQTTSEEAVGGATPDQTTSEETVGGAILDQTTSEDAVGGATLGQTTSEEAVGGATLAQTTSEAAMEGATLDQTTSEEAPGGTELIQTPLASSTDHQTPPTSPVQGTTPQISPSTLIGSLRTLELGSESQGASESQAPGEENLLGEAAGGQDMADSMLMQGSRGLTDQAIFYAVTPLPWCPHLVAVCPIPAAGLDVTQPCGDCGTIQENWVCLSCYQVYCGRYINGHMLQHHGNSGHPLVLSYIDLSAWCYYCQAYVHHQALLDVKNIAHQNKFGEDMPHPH
Summary of the method: (§1)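 Meso 163 mesothelioma and A549 lung adenocarcinoma cells exposed to agent for 6 or 20 h; histone H3 and alpha-tubulin acetylation analysed by western blot with molecular-weight markers.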

Histone deacetylase 8 = Histone deacetylase 8 (Homo sapiens, UniProt Q9BY41); test: Inhibition of human recombinant HDAC8 using fluorogenic HDAC substrate measured after 60 mins by fluorimetry assay
cells [5] = type: functional, cell-based; details: Homo sapiens, 72 h
Histone deacetylase 11 = Histone deacetylase 11 (Homo sapiens, UniProt Q96DB2); test: Inhibition of human recombinant HDAC11 using fluorogenic HDAC substrate class 2a measured after 30 mins by fluorimetry assay
[6] = biological target: Histone deacetylase 8 (Homo sapiens) (UniProt Q9BY41); test: Inhibition of human recombinant HDAC8 at 10 uM using fluorogenic HDAC substrate measured after 60 mins by fluorimetry assay relative to control
[7] = biological target: T2, Protein deacetylase HDAC6 (Homo sapiens); test: Inhibition of HDAC6 in human A549 cells assessed as upregulation of semaphorin 3F mRNA expression at 20 uM after 24 hrs by RT-Sybr green PCR analysis; type: cell-based
Summary of the method: (§2)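 Meso 163 and A549 cells treated for 24 h; E-cadherin, Sema-3F and p21 mRNA quantified by real-time PCR; means ± S.E.M. of four independent experiments.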

[8] = biological target: T2, Protein deacetylase HDAC6 (Homo sapiens); test: Inhibition of human recombinant HDAC6 at 10 uM using fluorogenic HDAC substrate measured after 30 mins by fluorimetry assay relative to control
[9] = biological target: T2, Protein deacetylase HDAC6 (Homo sapiens); test: Inhibition of HDAC6 in human A549 cells assessed as upregulation of p21 mRNA expression at 20 uM after 24 hrs by RT-Sybr green PCR analysis; type: cell-based; summary of the method: as §2
Homo sapiens [10] = species on record: Homo sapiens; test: Selectivity ratio of IC50 for human recombinant HDAC8 to IC50 for human recombinant HDAC6
Homo sapiens [11] = species on record: Homo sapiens; test: Selectivity ratio of IC50 for human recombinant HDAC3 to IC50 for human recombinant HDAC6
Histone deacetylase 7 = Histone deacetylase 7 (Homo sapiens, UniProt Q8WUI4); test: Inhibition of human recombinant HDAC7 using fluorogenic HDAC substrate class 2a measured after 45 mins by fluorimetry assay
Histone deacetylase = type: cell-based, Homo sapiens
[12] = biological target: T2, Protein deacetylase HDAC6 (Homo sapiens); test: Inhibition of HDAC6 in human Meso163 cells assessed as increase in alpha tubulin acetylation at 20 uM measured after 6 to 20 hrs by Western blot analysis; type: cell-based; summary of the method: as §1
Histone deacetylase 2 [13] = biological target: T3, Histone deacetylase 2 (Homo sapiens, UniProt Q92769); test: Inhibition of human recombinant HDAC2 at 10 uM using fluorogenic HDAC substrate measured after 15 mins by fluorimetry assay relative to control
Histone deacetylase 4 [14] = biological target: T4, Histone deacetylase 4 (Homo sapiens, UniProt P56524); test: Inhibition of human recombinant HDAC4 at 10 uM using fluorogenic HDAC substrate class 2a measured after 30 mins by fluorimetry assay relative to control
Homo sapiens [15] = species on record: Homo sapiens; test: Selectivity ratio of IC50 for human recombinant HDAC10 to IC50 for human recombinant HDAC6
[16] = biological target: T2, Protein deacetylase HDAC6 (Homo sapiens); test: Inhibition of HDAC6 in human Meso163 cells assessed as upregulation of semaphorin 3F mRNA expression at 20 uM after 24 hrs by RT-Sybr green PCR analysis; type: cell-based; summary of the method: as §2
A549 = test: cells; type: functional, cell-based; details: Homo sapiens, A549, 72 h
[17] = biological target: T2, Protein deacetylase HDAC6 (Homo sapiens); test: Inhibition of HDAC6 in human Meso163 cells assessed as upregulation of p21 mRNA expression at 20 uM after 24 hrs by RT-Sybr green PCR analysis; type: cell-based; summary of the method: as §2
Histone deacetylase 1 [18] = biological target: T1, Histone deacetylase 1; test: Inhibition of human recombinant HDAC1 at 10 uM using fluorogenic HDAC substrate measured after 15 mins by fluorimetry assay relative to control
Homo sapiens [19] = species on record: Homo sapiens; test: Selectivity ratio of IC50 for human recombinant HDAC2 to IC50 for human recombinant HDAC6
Histone deacetylase 3 [20] = biological target: T5, Histone deacetylase 3 (Homo sapiens, UniProt O15379); test: Inhibition of human recombinant HDAC3 at 10 uM using fluorogenic HDAC substrate measured after 10 mins by fluorimetry assay relative to control
Histone deacetylase 3 [21] = biological target: T5, Histone deacetylase 3
[22] = biological target: T2, Protein deacetylase HDAC6 (Homo sapiens); test: Inhibition of HDAC6 in human A549 cells assessed as increase in alpha tubulin acetylation at 20 uM measured after 6 to 20 hrs by Western blot analysis; type: cell-based; summary of the method: as §1
Histone deacetylase 4 [23] = biological target: T4, Histone deacetylase 4; test: Inhibition of human recombinant HDAC4 using fluorogenic HDAC substrate class 2a measured after 30 mins by fluorimetry assay
[24] = biological target: Polyamine deacetylase HDAC10 (Homo sapiens, UniProt Q969S8); test: Inhibition of human recombinant HDAC10 using fluorogenic HDAC substrate measured after 45 mins by fluorimetry assay
[25] = biological target: T2, Protein deacetylase HDAC6 (Homo sapiens); test: Inhibition of HDAC6 in human A549 cells assessed as increase in histone H3 acetylation at 20 uM measured after 6 to 20 hrs by Western blot analysis; type: cell-based; summary of the method: as §1
cells [26] = type: functional, cell-based; details: Homo sapiens, 72 h; remark: listed apart in the source
Homo sapiens [27] = species on record: Homo sapiens; test: Selectivity ratio of IC50 for human recombinant HDAC11 to IC50 for human recombinant HDAC6
Histone deacetylase 5 [28] = biological target: T6, Histone deacetylase 5 (Homo sapiens, UniProt Q9UQL6); test: Inhibition of human recombinant HDAC5 at 10 uM using fluorogenic HDAC substrate class 2a measured after 30 mins by fluorimetry assay relative to control
Homo sapiens [29] = species on record: Homo sapiens; test: Selectivity ratio of IC50 for human recombinant HDAC1 to IC50 for human recombinant HDAC6
Histone deacetylase 9 = Histone deacetylase 9 (Homo sapiens, UniProt Q9UKV0); test: Inhibition of human recombinant HDAC9 using fluorogenic HDAC substrate class 2a measured after 30 mins by fluorimetry assay
cells [30] = type: functional, cell-based; details: Homo sapiens, 72 h; remark: listed apart in the source
[31] = biological target: T2, Protein deacetylase HDAC6 (Homo sapiens); test: Inhibition of HDAC6 in human A549 cells assessed as upregulation of E-cadherin mRNA expression at 20 uM after 24 hrs by RT-Sybr green PCR analysis; type: cell-based; summary of the method: as §2
Histone deacetylase 5 [32] = biological target: T6, Histone deacetylase 5; test: Inhibition of human recombinant HDAC5 using fluorogenic HDAC substrate class 2a measured after 30 mins by fluorimetry assay
[33] = biological target: NAD-dependent protein deacetylase sirtuin-3, mitochondrial (Homo sapiens) (UniProt Q9NTG7); test: Inhibition of human recombinant sirtuin 3 at 10 uM using fluoro-lysine sirtuin 2 deacetylase substrate measured after 45 mins by fluorimetry assay relative to control
[34] = biological target: Protein deacetylase HDAC6 (Homo sapiens, UniProt Q9UBN7); test: Inhibition of human recombinant HDAC6 using fluorogenic HDAC substrate measured after 30 mins by fluorimetry assay
[35] = biological target: Polyamine deacetylase HDAC10 (Homo sapiens) (UniProt Q969S8); test: Inhibition of human recombinant HDAC10 at 10 uM using fluorogenic HDAC substrate measured after 45 mins by fluorimetry assay relative to control
[36] = biological target: T2, Protein deacetylase HDAC6 (Homo sapiens); test: Inhibition of HDAC6 in human Meso163 cells assessed as upregulation of E-cadherin mRNA expression at 20 uM after 24 hrs by RT-Sybr green PCR analysis; type: cell-based; summary of the method: as §2
[37] = biological target: Histone deacetylase 11 (Homo sapiens) (UniProt Q96DB2); test: Inhibition of human recombinant HDAC11 at 10 uM using fluorogenic HDAC substrate class 2a measured after 30 mins by fluorimetry assay relative to control
Histone deacetylase 2 [38] = biological target: T3, Histone deacetylase 2; test: Inhibition of human recombinant HDAC2 using fluorogenic HDAC substrate measured after 15 mins by fluorimetry assay

T1 sequence (Q13547 whole entry): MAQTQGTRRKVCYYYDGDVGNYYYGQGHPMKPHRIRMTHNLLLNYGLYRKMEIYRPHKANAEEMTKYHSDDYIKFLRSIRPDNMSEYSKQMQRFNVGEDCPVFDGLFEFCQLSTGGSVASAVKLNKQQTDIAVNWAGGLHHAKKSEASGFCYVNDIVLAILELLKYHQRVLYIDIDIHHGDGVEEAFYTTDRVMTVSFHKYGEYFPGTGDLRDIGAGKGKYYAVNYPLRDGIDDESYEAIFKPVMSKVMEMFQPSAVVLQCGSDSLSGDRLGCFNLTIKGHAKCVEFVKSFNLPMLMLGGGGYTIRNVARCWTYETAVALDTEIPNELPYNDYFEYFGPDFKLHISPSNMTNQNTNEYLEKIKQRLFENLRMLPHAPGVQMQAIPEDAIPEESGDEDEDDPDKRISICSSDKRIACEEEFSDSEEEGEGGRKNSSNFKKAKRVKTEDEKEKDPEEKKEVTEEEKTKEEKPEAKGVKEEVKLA
T3 sequence (Q92769 whole entry): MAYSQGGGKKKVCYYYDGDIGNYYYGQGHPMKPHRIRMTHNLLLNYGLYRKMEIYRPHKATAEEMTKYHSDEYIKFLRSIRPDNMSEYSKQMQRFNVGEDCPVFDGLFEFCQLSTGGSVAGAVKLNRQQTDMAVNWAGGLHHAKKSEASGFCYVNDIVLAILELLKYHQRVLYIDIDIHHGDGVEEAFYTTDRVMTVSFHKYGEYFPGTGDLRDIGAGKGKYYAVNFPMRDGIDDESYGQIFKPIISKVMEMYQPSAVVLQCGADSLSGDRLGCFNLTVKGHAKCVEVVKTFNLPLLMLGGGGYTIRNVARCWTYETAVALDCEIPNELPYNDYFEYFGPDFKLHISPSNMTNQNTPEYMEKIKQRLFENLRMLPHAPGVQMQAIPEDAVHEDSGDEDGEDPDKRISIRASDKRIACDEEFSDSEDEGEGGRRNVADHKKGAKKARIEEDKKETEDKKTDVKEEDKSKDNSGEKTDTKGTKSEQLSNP
T4 sequence (P56524 whole entry): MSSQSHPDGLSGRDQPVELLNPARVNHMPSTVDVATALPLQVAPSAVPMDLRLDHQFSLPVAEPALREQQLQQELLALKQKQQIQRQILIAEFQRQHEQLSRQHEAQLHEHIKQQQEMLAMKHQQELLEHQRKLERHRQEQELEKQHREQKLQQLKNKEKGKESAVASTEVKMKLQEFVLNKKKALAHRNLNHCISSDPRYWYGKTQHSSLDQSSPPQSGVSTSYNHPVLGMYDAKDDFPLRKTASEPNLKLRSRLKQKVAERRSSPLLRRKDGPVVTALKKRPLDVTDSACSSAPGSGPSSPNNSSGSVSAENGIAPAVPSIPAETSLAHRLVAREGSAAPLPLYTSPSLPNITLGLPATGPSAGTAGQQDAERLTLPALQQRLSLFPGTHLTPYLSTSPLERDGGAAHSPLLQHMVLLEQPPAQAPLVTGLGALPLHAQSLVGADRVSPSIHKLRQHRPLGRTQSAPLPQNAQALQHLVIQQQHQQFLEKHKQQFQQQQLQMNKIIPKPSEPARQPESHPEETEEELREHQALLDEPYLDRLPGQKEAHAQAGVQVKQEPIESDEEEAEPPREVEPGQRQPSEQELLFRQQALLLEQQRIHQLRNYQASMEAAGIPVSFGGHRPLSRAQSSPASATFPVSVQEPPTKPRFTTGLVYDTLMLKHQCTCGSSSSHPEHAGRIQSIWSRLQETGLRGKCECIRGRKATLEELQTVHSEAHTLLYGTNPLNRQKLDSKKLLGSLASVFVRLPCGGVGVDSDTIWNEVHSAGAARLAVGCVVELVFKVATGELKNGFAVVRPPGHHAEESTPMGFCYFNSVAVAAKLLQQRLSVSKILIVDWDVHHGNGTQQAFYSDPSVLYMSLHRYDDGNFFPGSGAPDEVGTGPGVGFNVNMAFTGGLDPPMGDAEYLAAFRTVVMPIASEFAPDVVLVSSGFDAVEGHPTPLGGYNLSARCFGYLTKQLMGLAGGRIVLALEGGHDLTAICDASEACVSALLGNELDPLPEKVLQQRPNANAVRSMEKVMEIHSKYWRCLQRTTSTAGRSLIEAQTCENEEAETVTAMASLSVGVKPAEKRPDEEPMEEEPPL
T6 sequence (Q9UQL6 whole entry): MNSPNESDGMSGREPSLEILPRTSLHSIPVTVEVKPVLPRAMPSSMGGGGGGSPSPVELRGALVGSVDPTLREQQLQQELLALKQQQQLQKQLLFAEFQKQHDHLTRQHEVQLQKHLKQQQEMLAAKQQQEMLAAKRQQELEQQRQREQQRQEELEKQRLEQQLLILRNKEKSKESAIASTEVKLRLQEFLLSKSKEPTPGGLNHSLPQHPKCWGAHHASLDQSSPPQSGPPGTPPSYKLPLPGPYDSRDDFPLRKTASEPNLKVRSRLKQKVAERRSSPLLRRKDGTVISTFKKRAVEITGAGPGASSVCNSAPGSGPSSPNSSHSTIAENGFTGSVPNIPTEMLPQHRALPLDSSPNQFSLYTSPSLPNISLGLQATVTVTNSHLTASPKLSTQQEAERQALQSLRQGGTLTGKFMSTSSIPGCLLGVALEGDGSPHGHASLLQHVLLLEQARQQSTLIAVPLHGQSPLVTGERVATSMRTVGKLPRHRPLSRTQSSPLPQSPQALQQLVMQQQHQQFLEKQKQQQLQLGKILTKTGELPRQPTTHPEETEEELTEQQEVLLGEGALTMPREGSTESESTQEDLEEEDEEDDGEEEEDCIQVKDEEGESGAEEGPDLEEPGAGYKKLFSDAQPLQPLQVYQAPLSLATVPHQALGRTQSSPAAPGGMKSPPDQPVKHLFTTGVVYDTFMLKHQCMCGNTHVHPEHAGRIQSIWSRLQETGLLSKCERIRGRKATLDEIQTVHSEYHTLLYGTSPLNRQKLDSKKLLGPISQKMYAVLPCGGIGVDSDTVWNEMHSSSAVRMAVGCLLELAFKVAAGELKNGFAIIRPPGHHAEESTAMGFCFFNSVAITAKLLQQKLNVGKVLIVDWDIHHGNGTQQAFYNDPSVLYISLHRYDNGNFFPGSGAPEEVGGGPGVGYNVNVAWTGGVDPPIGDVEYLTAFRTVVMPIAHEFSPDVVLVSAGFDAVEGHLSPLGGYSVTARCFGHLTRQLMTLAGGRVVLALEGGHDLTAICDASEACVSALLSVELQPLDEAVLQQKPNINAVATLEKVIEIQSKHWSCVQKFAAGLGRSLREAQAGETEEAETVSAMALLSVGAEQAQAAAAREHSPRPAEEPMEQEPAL
T5 sequence (O15379 whole entry): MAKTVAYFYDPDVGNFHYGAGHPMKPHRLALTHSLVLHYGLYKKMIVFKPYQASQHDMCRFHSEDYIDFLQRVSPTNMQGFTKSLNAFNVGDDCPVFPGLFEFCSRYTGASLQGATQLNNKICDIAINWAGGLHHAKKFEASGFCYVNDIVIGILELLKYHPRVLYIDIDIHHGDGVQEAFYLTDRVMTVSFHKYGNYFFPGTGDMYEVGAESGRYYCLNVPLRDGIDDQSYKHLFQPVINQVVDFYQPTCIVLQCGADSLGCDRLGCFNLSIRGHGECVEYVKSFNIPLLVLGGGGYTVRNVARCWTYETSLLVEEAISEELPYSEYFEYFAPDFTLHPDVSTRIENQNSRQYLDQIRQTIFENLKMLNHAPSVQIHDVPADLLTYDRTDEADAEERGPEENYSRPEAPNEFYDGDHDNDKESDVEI
Sequence of NAD-dependent protein deacetylase sirtuin-1 (Homo sapiens) (Q96EB6 whole entry): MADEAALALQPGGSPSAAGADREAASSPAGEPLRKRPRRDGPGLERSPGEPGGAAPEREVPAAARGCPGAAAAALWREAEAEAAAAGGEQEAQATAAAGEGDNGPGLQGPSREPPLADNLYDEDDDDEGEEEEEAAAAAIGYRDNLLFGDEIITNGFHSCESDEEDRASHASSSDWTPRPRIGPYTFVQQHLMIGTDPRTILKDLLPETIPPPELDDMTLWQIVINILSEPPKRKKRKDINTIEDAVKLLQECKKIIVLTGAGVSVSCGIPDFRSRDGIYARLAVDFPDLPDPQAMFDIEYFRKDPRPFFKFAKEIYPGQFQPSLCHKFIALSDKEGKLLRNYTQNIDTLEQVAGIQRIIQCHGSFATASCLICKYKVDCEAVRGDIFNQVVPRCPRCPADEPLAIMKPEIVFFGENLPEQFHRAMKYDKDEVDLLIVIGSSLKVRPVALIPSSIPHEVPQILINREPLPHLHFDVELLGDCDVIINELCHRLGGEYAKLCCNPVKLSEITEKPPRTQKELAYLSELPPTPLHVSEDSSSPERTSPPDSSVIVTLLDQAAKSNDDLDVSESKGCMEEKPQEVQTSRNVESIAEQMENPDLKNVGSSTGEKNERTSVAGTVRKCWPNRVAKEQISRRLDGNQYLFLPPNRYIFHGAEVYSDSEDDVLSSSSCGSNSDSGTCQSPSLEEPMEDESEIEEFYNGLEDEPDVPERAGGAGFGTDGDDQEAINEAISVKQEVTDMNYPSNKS
Sequence of Histone deacetylase 8 (Homo sapiens) (Q9BY41 whole entry): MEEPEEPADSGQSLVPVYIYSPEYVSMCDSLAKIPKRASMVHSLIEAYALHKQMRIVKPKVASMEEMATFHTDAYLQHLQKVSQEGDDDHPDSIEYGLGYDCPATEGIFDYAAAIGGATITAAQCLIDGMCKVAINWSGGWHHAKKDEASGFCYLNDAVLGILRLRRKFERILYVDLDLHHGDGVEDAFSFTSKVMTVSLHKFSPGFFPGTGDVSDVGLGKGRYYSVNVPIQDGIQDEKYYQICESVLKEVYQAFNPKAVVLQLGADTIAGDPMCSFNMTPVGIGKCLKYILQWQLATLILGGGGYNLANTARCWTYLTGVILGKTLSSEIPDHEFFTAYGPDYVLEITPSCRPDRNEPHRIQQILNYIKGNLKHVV
Sequence of Histone deacetylase 8 (Q9BY41 whole entry): as above

Cc1ccc(C(=O)Nc2ccc(S(=O)(=O)O)c3cc(S(=O)(=O)O)cc(S(=O)(=O)O)c23)cc1NC(=O)c1cccc(NC(=O)Nc2cccc(C(=O)Nc3cc(C(=O)Nc4ccc(S(=O)(=O)O)c5cc(S(=O)(=O)O)cc(S(=O)(=O)O)c45)ccc3C)c2)c1 [SURAMIN]
IC50 [1]: 17 µM

COC(=O)c1ccc2ccccc2c1OCCCCCCCC(=O)NO
IC50 (Histone deacetylase 1 [2]): 3.5 µM | inhibition [3]: -2.6% | Activity [4]: Active | IC50 (Histone deacetylase 8): 1.6 µM | IC50 (cells [5]): 15.6 µM | IC50 (Histone deacetylase 11): 6.6 µM | inhibition [6]: 93.1% | Activity [7]: Active | inhibition [8]: 104% | Activity [9]: Active | Ratio IC50 (Homo sapiens [10]): 17 to 37 | Ratio IC50 (Homo sapiens [11]): 10 | IC50 (Histone deacetylase 7): Not Active | EC50 (Histone deacetylase): 7.84 µM | Activity [12]: Active | inhibition (Histone deacetylase 2 [13]): 67.1% | inhibition (Histone deacetylase 4 [14]): -4.8% | Ratio IC50 (Homo sapiens [15]): 17 to 37 | Activity [16]: Active | IC50 (A549): 62.4 µM | Activity [17]: Active | inhibition (Histone deacetylase 1 [18]): 84.7% | Ratio IC50 (Homo sapiens [19]): 17 to 37 | inhibition (Histone deacetylase 3 [20]): 87.9% | IC50 (Histone deacetylase 3 [21]): 1 µM | Activity [22]: Active | IC50 (Histone deacetylase 4 [23]): Not Active | IC50 [24]: 1.6 µM | Activity [25]: Active | IC50 (cells [26]): 15.9 µM | Ratio IC50 (Homo sapiens [27]): 17 to 37 | inhibition (Histone deacetylase 5 [28]): 2.8% | Ratio IC50 (Homo sapiens [29]): 17 to 37 | IC50 (Histone deacetylase 9): Not Active | IC50 (cells [30]): 15.7 µM | Activity [31]: Active | IC50 (Histone deacetylase 5 [32]): Not Active | inhibition [33]: -8.2% | IC50 [34]: 0.095 µM | inhibition [35]: 82.3% | Activity [36]: Active | inhibition [37]: 57.2% | IC50 (Histone deacetylase 2 [38]): 3.4 µM

CC(=O)Nc1ccc(C(=O)Nc2ccccc2N)cc1 [TACEDINALINE]
IC50 (cells [5]): 7.83 µM | IC50 (A549): 16 µM | IC50 (cells [26]): 15.8 µM | IC50 (cells [30]): 3.9 µM

COC(=O)c1ccc2ccccc2c1OCCCCCCCC(=O)Nc1ccccc1N
EC50 (Histone deacetylase): 8.14 µM
